Consider four molecules from ChEMBL document CHEMBL1800057, “Discovery of dual inducible/neuronal nitric oxide synthase (iNOS/nNOS) inhibitor development candidate 4-((2-cyclobutyl-1H-imidazo[4,5-b]pyrazin-1-yl)methyl)-7,8-difluoroquinolin-2(1H)-one (KD7332) part 2: identification of a novel, potent, and selective series of benzimidazole-quinolinone …” (J Med Chem, 2010).

The test system of data set [1] is Mus musculus. Briefly: Antiallodynic activity against von Frey hair mechanically stimulated neuropathic pain in mouse Chung model of neuropathic pain assessed as attenuation of tactile allodynia at 30 mg/kg, po. The class given is functional, organism-based. Further details: dose 30 mg/kg. The essentials: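 Spinal nerve ligation (Chung) surgery done under isoflurane anaesthesia (5% induction, 2-3% maintenance). Only mice with baseline 50% withdrawal threshold ~0.2-0.3 g at days 5-10 after surgery were included. Von Frey filaments applied for 10 s each; 50% threshold calculated by Dixon up-down method. Compound given po at 30 mg/kg, and also 30 mg/kg BID for four days.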

Data set [2] has as its system Mus musculus. Nature of the data set: Antiallodynic activity against von Frey hair mechanically stimulated neuropathic pain in mouse Chung model of neuropathic pain assessed as attenuation of tactile allodynia at 30 mg/kg, po bid for 4 days. The class given is functional, organism-based. Further details: dose 30 mg/kg. Summed up: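 Spinal nerve ligation in mice under isoflurane (5% induction, 2-3% maintenance). Von Frey filaments pressed on the paw for up to 10 s. 50% withdrawal threshold derived by Dixon's up-down method. Only mice with baseline thresholds of ~0.2-0.3 g between 5 and 10 days post-surgery were included. Dosing was oral.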

For a further data set, the system named is Rhesus monkey. Nature of the data set: Inhibition of capsaicin-induced thermal hyperalgesia in rhesus monkey model. The class given is functional, organism-based. Conditions: Macaca mulatta.
Data set [3] is filed under the species Homo sapiens. Nature of the data set: Ratio of IC50 for human eNOS to EC50 for human iNOS.
The species named for data set [4] is Homo sapiens. Briefly: Ratio of IC50 for human nNOS to EC50 for human iNOS.
Data set [5] has as its target T1, Nitric oxide synthase 1 (Homo sapiens, UniProt P29475). Nature of the data set: Inhibition of human nNOS expressed in HEK293 cells assessed as inhibition ionomycin induced nitric oxide production at 100 uM incubated for 24 hrs measured after 18 hrs of ionomycin challenge using 2,3-diaminonaphthalene by fluorescence assay. The class given is cell-based.
The target of data set [6] is T2, Nitric oxide synthase, inducible (Homo sapiens, UniProt P35228). Nature of the data set: Inhibition of human iNOS expressed in HEK293 cells assessed as inhibition of nitric oxide production after 18 hrs using 2,3-diaminonaphthalene by fluorescence assay. Format: cell-based. Summed up:
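HEK293 cells grown to ~70% confluence in DMEM/10% FBS with pen/strep, transiently transfected with 10 μg human or murine iNOS plasmid plus Fugene 6 for 4 h at 37 °C, 10% CO2. Cells replated at 5e5 cells/mL and dosed with compound at once; 1400W (100 μM final) as positive control. After 18 h, DAN (10 μg/mL final) in HCl (0.1 N final) added for 20 min at room temperature. Fluorescence read after NaOH (0.12 N final).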

For data set [7], the target named is T1, Nitric oxide synthase 1. Nature of the data set: Inhibition of human nNOS expressed in HEK293 cells assessed as inhibition ionomycin induced nitric oxide production incubated for 24 hrs measured after 18 hrs of ionomycin challenge using 2,3-diaminonaphthalene by fluorescence assay. The class given is cell-based. The essentials: (§1)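 HEK293 cells transfected for 4 h at 37 °C with human nNOS (10 μg) or human eNOS (15 μg) plasmid (Fugene 6, 3:1). Cells replated at 5e5 cells/mL and dosed with compound at once; SEITU (100 μM final) as positive control. After 24 h, cells activated with A23187 (83 nM final) for eNOS or ionomycin (30 μM final) for nNOS. NO read 18 h later as nitrite-DAN fluorescence.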

For the next data set, the target named is T3, Nitric oxide synthase 3 (Homo sapiens, UniProt P29474).
T3 sequence (P29474 whole entry): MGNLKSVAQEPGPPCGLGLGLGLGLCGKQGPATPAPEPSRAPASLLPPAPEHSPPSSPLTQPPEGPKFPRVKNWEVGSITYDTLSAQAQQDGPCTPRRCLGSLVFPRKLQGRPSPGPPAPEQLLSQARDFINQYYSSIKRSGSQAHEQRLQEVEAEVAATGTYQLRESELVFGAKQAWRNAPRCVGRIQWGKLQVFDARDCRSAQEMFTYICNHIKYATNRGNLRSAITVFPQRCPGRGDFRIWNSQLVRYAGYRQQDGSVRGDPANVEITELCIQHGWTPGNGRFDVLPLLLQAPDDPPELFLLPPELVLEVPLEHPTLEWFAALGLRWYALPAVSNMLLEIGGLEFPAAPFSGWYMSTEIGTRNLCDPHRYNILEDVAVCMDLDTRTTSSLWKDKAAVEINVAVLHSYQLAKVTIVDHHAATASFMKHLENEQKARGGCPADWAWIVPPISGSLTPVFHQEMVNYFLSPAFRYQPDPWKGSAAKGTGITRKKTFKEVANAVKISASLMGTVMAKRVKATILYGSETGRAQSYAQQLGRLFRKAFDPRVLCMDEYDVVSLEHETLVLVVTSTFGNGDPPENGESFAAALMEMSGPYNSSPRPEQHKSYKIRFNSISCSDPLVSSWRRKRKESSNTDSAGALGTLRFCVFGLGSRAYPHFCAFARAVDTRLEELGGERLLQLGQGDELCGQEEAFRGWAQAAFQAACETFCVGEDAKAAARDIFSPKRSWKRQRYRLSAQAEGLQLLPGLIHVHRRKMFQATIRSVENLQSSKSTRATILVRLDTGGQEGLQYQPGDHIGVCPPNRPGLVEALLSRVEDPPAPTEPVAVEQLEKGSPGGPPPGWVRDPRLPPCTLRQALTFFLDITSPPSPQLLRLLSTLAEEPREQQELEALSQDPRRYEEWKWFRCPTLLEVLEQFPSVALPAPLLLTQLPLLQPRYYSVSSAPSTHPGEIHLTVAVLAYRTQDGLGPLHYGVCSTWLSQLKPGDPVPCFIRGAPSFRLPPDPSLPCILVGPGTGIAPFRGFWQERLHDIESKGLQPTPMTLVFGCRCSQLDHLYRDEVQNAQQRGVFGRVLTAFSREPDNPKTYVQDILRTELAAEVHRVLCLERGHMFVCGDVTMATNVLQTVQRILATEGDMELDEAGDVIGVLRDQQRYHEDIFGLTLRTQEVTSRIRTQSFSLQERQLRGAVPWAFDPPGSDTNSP
Nature of the data set: Inhibition of human eNOS expressed in HEK293 cells assessed as inhibition A23187 induced nitric oxide production incubated for 24 hrs measured after 18 hrs of […] challenge using 2,3-diaminonaphthalene by fluorescence assay. Format: cell-based. The essentials:
as §1

A further data set deals with Liver. Briefly: Half life in mouse liver microsomes assessed as formation of oxidation product and glucuronide conjugate. Format: ADME, Microsome. Summed up:
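Mouse liver microsomes run under combined phase I oxidation and phase II glucuronide conjugation; half-life reported in minutes.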
(Microsomes from liver hold many membrane-bound enzymes, among them those of drug oxidation.)

In data set [8] the target is T4, Nitric oxide synthase 3 (Homo sapiens) (UniProt P29474).
T4 sequence (whole entry): T3 sequence (P29474 whole entry)
Nature of the data set: Inhibition of human eNOS expressed in HEK293 cells assessed as inhibition A23187 induced nitric oxide production at 100 uM incubated for 24 hrs measured after 18 hrs of […] challenge using 2,3-diaminonaphthalene by fluorescence assay. The class given is cell-based.

Data set [9] has as its system Mus musculus. Briefly: Antiallodynic activity against von Frey hair mechanically stimulated neuropathic pain in mouse Chung model of neuropathic pain assessed as attenuation of tactile allodynia at 300 mg/kg, po. Format: functional, organism-based. Also noted: dose 300 mg/kg.
The subject of data set [10] is Mus musculus. Nature of the data set: Neurotoxicity in C57Bl/6j mouse assessed as inability to maintain equilibrium on rotarod up to 1000 mg/kg, po determined 1 to 3 hrs postdose by rotarod test. The settings on record: in vivo. The class given is toxicity, organism-based. Also noted: dose 1000 mg/kg, route oral. The essentials: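 Male C57Bl/6j mice were acclimated to the rotarod at 4 rpm, then given two training sessions on an accelerating rod (4-40 rpm over 300 s). Only mice with latencies >60 s were kept. After oral dosing, latency to fall from the accelerating rod was recorded at 1, 2 and 3 h.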
Background: Falling from the rotarod earlier than controls is read as motor impairment.

Data set [11] concerns Mus musculus. Nature of the data set: Antinociceptive activity against formalin-induced pain in mouse assessed as attenuation of nocifensive phase 2 behaviors during phase 2 (25 to 45 mins post formalin injection) administered via oral gavage 30 mins before to formalin challenge. Format: functional. The essentials:
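Mice were given compound by oral gavage in PEG/Tween 80/PVP + CMC vehicle 30 min before 20 μL of 5% formalin was injected into the left hind paw. Paw flinching, licking and biting were timed in 5 min bins by a single observer. Read-out was time in nociceptive behaviour at 25-45 min. Mean ± SE, n = 5-6, one-way ANOVA with post hoc tests.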

Data set [12] is described as follows: Plasma clearance in mouse at 1 mg/kg, iv and 10 mg/kg, po. Format: ADME, organism-based.
Data set [13] in a line: Volume of distribution at steady state in mouse at 1 mg/kg, iv and 10 mg/kg, po. Format: ADME, organism-based. The settings on record: in vivo, read-out: Vdss.
Data set [14] is described as follows: Cmax in mouse at 1 mg/kg, iv and 10 mg/kg, po. The settings on record: in vivo. The class given is ADME, organism-based.
Data set [15] in a line: Half life in mouse at 1 mg/kg, iv and 10 mg/kg, po. Format: ADME, organism-based. Conditions: in vivo.
Data set [16] is described as follows: Oral bioavailability in mouse at 10 mg/kg. The class given is ADME, organism-based. The settings on record: in vivo.
For data set [17], the species on record is Homo sapiens. Briefly: Selectivity for human iNOS over human eNOS. The essentials:
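Ratio of EC₅₀ values from transiently transfected HEK293 cells. iNOS: plasmid, 18 h with compound, 1400W control, n = 8/point. eNOS: 15 μg human eNOS plasmid, 24 h with compound at 37 °C, then A23187 (83 nM final) for 18 h, SEITU (100 μM final) control, n = 3/point. NO read by DAN fluorescence; each EC₅₀ from three runs of 10-point curves.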

Data set [18] concerns the target T2, Nitric oxide synthase, inducible. Nature of the data set: Inhibition of human iNOS. The essentials:
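HEK293 cells grown to about 70% confluence in DMEM with 10% FBS and pen/strep, then transiently transfected with human iNOS plasmid using Fugene 6 for 4 h at 37 °C, 10% CO₂. Cells replated at 5e5 cells/mL and treated at once with compound; 1400W (100 μM final) as positive control. After 18 h, NO read as DAN-nitrite fluorescence. EC₅₀ from three runs, 10-point curves, n = 8/point.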

A short description of data set [19]: Plasma clearance in mouse. Format: ADME, organism-based.
Data set [20] in a line: Half life in mouse. Format: ADME, organism-based. Conditions: in vivo.

SMILES strings stand for the structures. Activity calls are given as the source filed them. Bounds are passed on as bounds.

T2 sequence (P35228 whole entry): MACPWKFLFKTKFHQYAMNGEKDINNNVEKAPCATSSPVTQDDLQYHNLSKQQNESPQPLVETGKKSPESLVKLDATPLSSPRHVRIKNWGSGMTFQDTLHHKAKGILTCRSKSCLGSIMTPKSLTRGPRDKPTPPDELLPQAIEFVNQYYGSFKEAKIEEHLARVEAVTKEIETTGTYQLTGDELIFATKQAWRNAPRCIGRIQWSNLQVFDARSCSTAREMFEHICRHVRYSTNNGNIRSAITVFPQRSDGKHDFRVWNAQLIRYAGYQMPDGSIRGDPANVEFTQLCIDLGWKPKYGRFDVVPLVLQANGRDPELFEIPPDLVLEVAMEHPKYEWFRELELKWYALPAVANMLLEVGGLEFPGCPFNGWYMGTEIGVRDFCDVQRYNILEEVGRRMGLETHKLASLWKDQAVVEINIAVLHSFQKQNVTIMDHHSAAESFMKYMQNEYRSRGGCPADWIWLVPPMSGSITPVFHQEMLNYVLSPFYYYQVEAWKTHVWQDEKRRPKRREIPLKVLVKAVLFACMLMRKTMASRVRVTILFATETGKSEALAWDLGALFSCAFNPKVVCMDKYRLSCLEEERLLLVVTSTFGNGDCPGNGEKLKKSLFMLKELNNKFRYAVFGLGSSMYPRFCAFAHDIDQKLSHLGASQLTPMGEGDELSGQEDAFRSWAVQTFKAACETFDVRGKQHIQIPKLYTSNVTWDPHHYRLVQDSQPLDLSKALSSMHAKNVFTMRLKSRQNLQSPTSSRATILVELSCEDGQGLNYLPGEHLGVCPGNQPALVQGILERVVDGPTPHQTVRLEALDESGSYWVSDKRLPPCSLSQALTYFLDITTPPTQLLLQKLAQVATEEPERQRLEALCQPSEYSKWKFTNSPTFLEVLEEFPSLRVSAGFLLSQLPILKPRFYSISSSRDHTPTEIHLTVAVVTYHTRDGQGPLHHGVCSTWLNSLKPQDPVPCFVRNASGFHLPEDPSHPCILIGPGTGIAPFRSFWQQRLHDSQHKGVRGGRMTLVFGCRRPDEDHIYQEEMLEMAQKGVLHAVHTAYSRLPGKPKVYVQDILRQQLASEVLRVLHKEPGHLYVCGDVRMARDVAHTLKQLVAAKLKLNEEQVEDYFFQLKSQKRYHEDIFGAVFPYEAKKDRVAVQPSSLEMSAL
T1 sequence (P29475 whole entry): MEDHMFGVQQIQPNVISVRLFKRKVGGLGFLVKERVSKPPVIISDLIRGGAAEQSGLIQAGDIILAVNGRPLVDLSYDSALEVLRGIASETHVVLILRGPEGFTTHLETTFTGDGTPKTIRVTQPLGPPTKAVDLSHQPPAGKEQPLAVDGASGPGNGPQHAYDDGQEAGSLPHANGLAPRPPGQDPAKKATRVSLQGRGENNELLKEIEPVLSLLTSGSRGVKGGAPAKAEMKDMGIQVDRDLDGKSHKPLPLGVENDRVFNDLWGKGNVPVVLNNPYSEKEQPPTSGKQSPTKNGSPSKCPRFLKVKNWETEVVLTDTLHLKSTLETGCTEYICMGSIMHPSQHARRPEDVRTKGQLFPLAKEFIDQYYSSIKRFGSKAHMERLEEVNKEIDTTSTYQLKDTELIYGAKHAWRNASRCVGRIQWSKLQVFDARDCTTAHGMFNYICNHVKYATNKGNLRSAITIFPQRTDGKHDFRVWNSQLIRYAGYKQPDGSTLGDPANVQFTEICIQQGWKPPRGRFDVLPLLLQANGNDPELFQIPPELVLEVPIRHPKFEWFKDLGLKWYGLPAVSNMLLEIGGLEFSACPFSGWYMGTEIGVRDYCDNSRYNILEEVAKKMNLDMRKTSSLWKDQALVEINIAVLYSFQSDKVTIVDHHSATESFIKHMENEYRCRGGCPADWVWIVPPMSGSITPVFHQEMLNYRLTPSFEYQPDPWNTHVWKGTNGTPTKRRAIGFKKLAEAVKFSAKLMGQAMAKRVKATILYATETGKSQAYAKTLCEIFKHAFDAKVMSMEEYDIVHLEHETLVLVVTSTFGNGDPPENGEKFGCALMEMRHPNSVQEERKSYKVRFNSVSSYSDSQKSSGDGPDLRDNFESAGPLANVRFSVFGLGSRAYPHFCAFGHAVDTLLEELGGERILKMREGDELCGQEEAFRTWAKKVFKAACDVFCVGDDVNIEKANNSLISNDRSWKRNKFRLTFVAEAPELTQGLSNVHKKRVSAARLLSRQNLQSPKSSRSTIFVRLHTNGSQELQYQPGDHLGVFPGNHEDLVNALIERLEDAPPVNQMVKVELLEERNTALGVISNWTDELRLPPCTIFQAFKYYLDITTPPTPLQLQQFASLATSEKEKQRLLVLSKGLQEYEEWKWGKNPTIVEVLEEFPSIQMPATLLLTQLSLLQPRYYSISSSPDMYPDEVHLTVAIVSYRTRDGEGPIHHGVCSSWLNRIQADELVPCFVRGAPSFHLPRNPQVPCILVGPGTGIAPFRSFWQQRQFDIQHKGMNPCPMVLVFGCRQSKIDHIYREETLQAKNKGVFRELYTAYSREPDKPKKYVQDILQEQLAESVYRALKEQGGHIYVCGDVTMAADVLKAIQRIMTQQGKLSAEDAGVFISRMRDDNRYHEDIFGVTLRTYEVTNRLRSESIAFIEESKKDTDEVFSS

With `O=c1cc(Cn2c(C3CCC3)nc3nccnc32)c2ccc(F)c(F)c2[nH]1`, the result in the data set with Mus musculus [1] and in the data set with Mus musculus [2] was Active. For the same molecule, the inhibition (in general, the percentage by which the read-out fell short of the control) in the data set on Rhesus monkey was “Active”. Also, the Ratio EC50 stood at 180 in the data set listed under Homo sapiens [3] and 3.3 in the data set filed under Homo sapiens [4].
As for `CC(C)(C)c1nc2ccccc2n1Cc1cc(=O)[nH]c2c(F)c(F)ccc12`, the inhibition (at Nitric oxide synthase 1 [5]; in [8]) was below 50% each time. In addition, the 50% effective concentration (EC50) (in general, the concentration that produces a half-maximal response) was 48 µM in data set [6], above 100 µM on Nitric oxide synthase 1 [7] and above 100 µM on Nitric oxide synthase 3. In the data set with Liver, the t1/2 is above 120 min. Moreover, the Ratio EC50 in the data set listed under Homo sapiens [3] and in the data set filed under Homo sapiens [4] was above 2 in each case.
As to `NCC1(CC(=O)O)CCCCC1` [GABAPENTIN], the result in the data set on Mus musculus [9] was Active. For the same molecule, the Activity result with Mus musculus [10] is recorded as “Dose-dependent effect”. In addition, the ED50 (as a rule, the midpoint of the dose-response relation) in the data set on Mus musculus [11] worked out at 110 mg/kg.
In the case of `Cc1ncsc1C(=O)N(Cc1cc(=O)[nH]c2c(F)cccc12)c1cccc(Cl)c1`, the clearance in data set [12] and in [19] was above 100 mL/min/kg throughout. Further, the Vd in data set [13] was determined as 1.6 L/kg. Moreover, the Cmax (in general, the highest concentration seen after dosing) in data set [14] amounted to 1400 ng/mL. The half-life in [15] and in [20] was 12 min each time. In addition, the bioavailability (in general, dose-corrected exposure relative to a reference, in per cent) in [16] is 7%. Further, the Selectivity ratio in the data set listed under Homo sapiens [17] is above 2000. Moreover, the IC50 (in general, the concentration that inhibits the measured activity by half) in [18] is 0.011 µM.
